Measured values as given in ChEMBL document CHEMBL1143714, “Nocardichelins A and B, siderophores from Nocardia strain acta 3026” (2007).
Active and inactive are the calls of the source. The calls are words filed in the database; no cut-off is given here.

Legend:
Saccharomyces cerevisiae = assay: Growth inhibition against yeast after 48 hrs by agar plate diffusion assay; type: functional, organism-based
Method in brief: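 10 µL sample aliquots applied to 6 mm filter disks placed on inoculated test plates; fungal plates incubated 48 h at temperature optimal for the test organism; activity read from growth inhibition on agar.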

HepG2 = assay: Growth inhibition of human HepG2 cells after 48 hrs; type: functional; conditions: HepG2, 48 h
Method in brief: (§1)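 Run per NCI guidelines. Cells grown in RPMI 1640 with 10% fetal calf serum, 5% CO2, humidified. Compounds added after 24 h as DMSO solutions at 0.1-10 µg/mL, 0.1% final DMSO, then 48 h further culture. Cell count by sulforhodamine B protein staining. GI50 (50% growth inhibition) and TGI derived.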

[1] = Growth inhibition of human MCF cells after 48 hrs; type: functional; method in brief: as §1
AGS = assay: Growth inhibition of human AGS cells after 48 hrs; type: functional; method in brief: as §1

For `CCCCCCCCCCC/C=C\C(=O)N(O)CCCCCNC(=O)CCC(=O)N(O)CCCCCNC(=O)[C@@H]1COC(c2ccccc2O)=N1` [NOCARDICHELIN B], the Activity (Saccharomyces cerevisiae) was “inactive”, the GI50 (HepG2) was 69.9 nM and the TGI (HepG2) was 335 nM. For the same molecule, the GI50 [1] was 1130 nM, the TGI [1] was 3490 nM and the GI50 (AGS) was 44.7 nM. For the same molecule, the TGI (AGS) was 1500 nM.

In the case of `CCCCCCCCCCCCC/C=C\C(=O)N(O)CCCCCNC(=O)CCC(=O)N(O)CCCCCNC(=O)[C@@H]1COC(c2ccccc2O)=N1` [NOCARDICHELIN A], the Activity (Saccharomyces cerevisiae) is reported as “inactive”, the GI50 (HepG2) is reported as 282 nM and the TGI (HepG2) is reported as 471 nM. The GI50 [1] was 202 nM, the TGI [1] was 538 nM and the GI50 (AGS) was 28.2 nM. It also gave a TGI (AGS) of 202 nM.
